How the values were obtained:
[1] = target: Voltage-dependent N-type calcium channel subunit alpha-1B (Homo sapiens, UniProt Q00975); assay: In vitro inhibition of N-type calcium channels in IMR-32 cells.; assay type: cell-based
Procedure, shortened: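 N-type channel block was assessed in IMR-32 cells. Cells in suspension were loaded with fura-2/AM for 30 min at 37 °C, and calcium influx ([Ca²⁺]i) was measured. IC50 values are means of multiple determinations, each performed in duplicate.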

[2] = system: L-type calcium channel (Mus musculus); assay: In vitro inhibition of L-type calcium channels in AtT-20 cells.; settings: att20
[3] = In vitro inhibition of L-type calcium channels in AtT-20 cells.; assay type: functional, cell-based, Mus musculus; settings: att20
Procedure, shortened: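 Mouse pituitary tumour AtT-20/D16v-F2 cells, grown in DMEM with 10% FBS and penicillin–streptomycin, served as the L-type channel source. Cells in suspension were loaded with fura-2/AM for 30 min at 37 °C, and calcium influx ([Ca²⁺]i) was read fluorometrically. IC50 values are means of multiple determinations, each run in duplicate.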

Chain of Voltage-dependent N-type calcium channel subunit alpha-1B (Q00975 whole entry): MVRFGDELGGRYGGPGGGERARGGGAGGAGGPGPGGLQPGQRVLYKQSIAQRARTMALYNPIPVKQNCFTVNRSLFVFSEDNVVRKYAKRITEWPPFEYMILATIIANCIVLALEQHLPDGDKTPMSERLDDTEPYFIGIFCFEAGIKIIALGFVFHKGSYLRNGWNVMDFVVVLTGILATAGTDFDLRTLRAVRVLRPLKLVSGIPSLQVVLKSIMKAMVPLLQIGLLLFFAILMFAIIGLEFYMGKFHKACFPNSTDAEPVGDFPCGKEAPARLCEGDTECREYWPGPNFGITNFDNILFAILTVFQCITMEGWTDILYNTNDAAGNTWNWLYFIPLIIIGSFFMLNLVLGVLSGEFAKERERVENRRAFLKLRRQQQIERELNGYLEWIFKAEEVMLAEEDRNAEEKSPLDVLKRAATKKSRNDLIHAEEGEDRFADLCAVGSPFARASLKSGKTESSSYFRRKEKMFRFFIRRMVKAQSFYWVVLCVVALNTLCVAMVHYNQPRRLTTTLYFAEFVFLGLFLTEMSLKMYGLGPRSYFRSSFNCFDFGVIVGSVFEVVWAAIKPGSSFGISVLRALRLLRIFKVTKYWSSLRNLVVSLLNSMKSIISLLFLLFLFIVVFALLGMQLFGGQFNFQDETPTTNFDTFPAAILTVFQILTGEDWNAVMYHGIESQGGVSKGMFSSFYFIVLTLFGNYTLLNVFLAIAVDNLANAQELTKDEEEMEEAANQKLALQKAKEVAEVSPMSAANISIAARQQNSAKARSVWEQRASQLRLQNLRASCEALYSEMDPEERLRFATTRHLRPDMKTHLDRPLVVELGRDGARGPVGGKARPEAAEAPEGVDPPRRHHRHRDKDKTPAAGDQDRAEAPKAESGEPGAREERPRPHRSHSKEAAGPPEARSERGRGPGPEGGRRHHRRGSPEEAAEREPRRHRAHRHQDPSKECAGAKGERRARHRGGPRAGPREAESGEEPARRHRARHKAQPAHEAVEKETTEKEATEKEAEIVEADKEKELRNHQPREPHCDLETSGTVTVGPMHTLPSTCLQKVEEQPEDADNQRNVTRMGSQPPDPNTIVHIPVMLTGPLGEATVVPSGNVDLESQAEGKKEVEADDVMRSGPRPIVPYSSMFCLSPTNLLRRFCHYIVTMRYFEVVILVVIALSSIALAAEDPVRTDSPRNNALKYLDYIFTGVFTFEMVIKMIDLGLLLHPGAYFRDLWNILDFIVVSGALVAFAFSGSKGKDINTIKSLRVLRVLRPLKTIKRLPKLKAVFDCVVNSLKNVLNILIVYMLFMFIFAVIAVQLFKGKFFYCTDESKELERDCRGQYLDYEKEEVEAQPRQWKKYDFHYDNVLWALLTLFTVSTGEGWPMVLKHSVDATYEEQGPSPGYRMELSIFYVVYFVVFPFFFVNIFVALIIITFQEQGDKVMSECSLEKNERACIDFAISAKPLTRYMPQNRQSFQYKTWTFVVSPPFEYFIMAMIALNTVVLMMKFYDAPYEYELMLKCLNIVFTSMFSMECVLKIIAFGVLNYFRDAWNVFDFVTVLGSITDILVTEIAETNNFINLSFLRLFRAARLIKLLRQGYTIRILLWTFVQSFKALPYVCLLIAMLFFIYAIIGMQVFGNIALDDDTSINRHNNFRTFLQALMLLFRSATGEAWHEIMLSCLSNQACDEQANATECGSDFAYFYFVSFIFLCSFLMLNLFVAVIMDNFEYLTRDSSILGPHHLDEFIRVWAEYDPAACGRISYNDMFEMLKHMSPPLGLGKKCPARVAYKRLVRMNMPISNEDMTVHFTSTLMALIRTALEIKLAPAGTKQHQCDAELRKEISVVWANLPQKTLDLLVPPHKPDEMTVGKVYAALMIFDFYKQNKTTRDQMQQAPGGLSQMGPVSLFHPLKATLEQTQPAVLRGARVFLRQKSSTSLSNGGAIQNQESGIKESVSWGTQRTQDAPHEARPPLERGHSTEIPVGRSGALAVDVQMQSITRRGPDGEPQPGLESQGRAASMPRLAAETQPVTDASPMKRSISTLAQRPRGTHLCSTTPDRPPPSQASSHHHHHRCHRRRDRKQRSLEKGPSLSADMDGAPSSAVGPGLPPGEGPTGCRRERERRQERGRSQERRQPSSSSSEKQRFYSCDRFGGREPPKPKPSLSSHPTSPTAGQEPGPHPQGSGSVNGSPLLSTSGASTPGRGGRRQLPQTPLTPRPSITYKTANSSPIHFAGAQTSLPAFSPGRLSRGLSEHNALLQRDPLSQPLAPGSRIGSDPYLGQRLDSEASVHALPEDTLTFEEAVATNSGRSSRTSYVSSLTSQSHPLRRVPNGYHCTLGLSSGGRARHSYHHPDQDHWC

SMILES	IC50 [1]	IC50 [2]	IC50 [3]
CC(C)(C)OC(=O)N1CSC[C@H]1C(=O)N[C@@H](CSCC1CCCCC1)C(=O)NCc1ccc(OCc2ccccc2)cc1	500 nM	1500 nM	
COc1ccc(CNC(=O)[C@H](CSCC2CCCCC2)NC(=O)C2CCCC2)cc1	920 nM		2300 nM
COc1ccc(CNC(=O)[C@@H](N)CSCC2CCCCC2)cc1	5800 nM		
COc1ccc(CNC(=O)[C@H](CSCC2CCCCC2)NC(=O)CC(C)C)cc1	1200 nM		2700 nM
CC(C)(C)OC(=O)N1CSC[C@H]1C(=O)N[C@@H](CSCC1CCCCC1)C(=O)NCc1ccc([N+](=O)[O-])cc1	600 nM	500 nM	
COc1ccc(CNC(=O)[C@H](CSCC2CCCCC2)NC(=O)c2cscn2)cc1	1900 nM		2700 nM
CC(C)(C)OC(=O)N1CSC[C@H]1C(=O)N[C@@H](CSCC1CCCCC1)C(=O)NCc1ccc(O)cc1	1800 nM	2800 nM	
COc1ccc(CNC(=O)[C@H](CSCC2CCCCC2)NC(=O)OCC(C)C)cc1	720 nM		1500 nM
CN(C)c1ccc(CNC(=O)[C@H](CSCC2CCCCC2)NC(=O)[C@@H]2CSCN2C(=O)OC(C)(C)C)cc1	610 nM	950 nM	
COc1ccc(CNC(=O)[C@H](CSCC2CCCCC2)NC(=O)C2CCCCC2)cc1	1300 nM		1900 nM
CC(C)(C)OC(=O)N1CSC[C@H]1C(=O)N[C@@H](CSCC1CCCCC1)C(=O)NCc1ccc(Oc2ccccc2)cc1		1700 nM	

Other lines, results leading:

IC50 [1]	IC50 [2]	IC50 [3]	SMILES
360 nM	1200 nM		CC(C)COC(=O)N1CSC[C@H]1C(=O)N[C@@H](CSCC1CCCCC1)C(=O)NCc1ccc(Oc2ccccc2)cc1
330 nM	440 nM		C=CCOC(=O)N1CSC[C@H]1C(=O)N[C@@H](CSCC1CCCCC1)C(=O)NCc1ccc(Oc2ccccc2)cc1
350 nM	1100 nM		O=C(NCc1ccc(Oc2ccccc2)cc1)[C@H](CSCC1CCCCC1)NC(=O)[C@@H]1CSCN1CCO
290 nM	2000 nM		O=C(N[C@@H](CSCC1CCCCC1)C(=O)NCc1ccc(Oc2ccccc2)cc1)[C@@H]1CSCN1
120 nM	930 nM		COCC(=O)N1CSC[C@H]1C(=O)N[C@@H](CSCC1CCCCC1)C(=O)NCc1ccc(Oc2ccccc2)cc1
120 nM	870 nM		COC(=O)N1CSC[C@H]1C(=O)N[C@@H](CSCC1CCCCC1)C(=O)NCc1ccc(Oc2ccccc2)cc1
200 nM	600 nM		COCCN1CSC[C@H]1C(=O)N[C@@H](CSCC1CCCCC1)C(=O)NCc1ccc(Oc2ccccc2)cc1

Reference: ChEMBL document CHEMBL1135246, “Structure-activity study of L-cysteine-based N-type calcium channel blockers: optimization of N- and C-terminal substituents” (Bioorg Med Chem Lett, 2002)
